Activity calls are given as the source filed them. The calls are words filed in the database; no cut-off is given here.
What was measured:
Homo sapiens [1] = assay: AUC (0 to infinity) in human at 500 mg, po QD measured on day 10 by […] analysis; type: ADME, organism-based, Plasma; set-up: dose 500 mg, route oral, time infinity; conditions: in vivo
Callithrix jacchus [2] = assay: AUC in common marmoset at 40 mg/kg, po BID measured on day 7 by […] analysis; type: ADME, organism-based, Plasma; set-up: dose 40 mg/kg, route oral; conditions: in vivo
Outline: (§1)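 Oral levofloxacin, 40 mg/kg twice daily in banana milkshake for 7 consecutive days. Day-7 sampling: predose and 1, 4 and 8 h (group A, n=3); 0.5, 2, 6 and 12 h (group B, n=3). Lithium-heparin plasma was held at −70°C and quantified by LC-MS/MS-ESI against spiked-plasma standards (0.1–50 μg/ml). PK parameters were derived.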

[3] = Cmax in human at 500 mg, po QD measured on day 10 by […] analysis; conditions: in vivo
[4] = Half life in Rhesus monkey at 15 mg/kg followed by 4 mg/kg in 12 hrs dosing interval by LS/MS/MS analysis; type: ADME, organism-based, Macaca mulatta; conditions: in vivo
[5] = Tmax in Rhesus monkey at 15 mg/kg by […] analysis; type: ADME, organism-based, Macaca mulatta; set-up: dose 15 mg/kg; conditions: in vivo
[6] = Tmax in human at 500 mg, po by […] analysis; type: ADME, organism-based; conditions: in vivo
[7] = Cmax in Rhesus monkey at 15 mg/kg by […] analysis; type: ADME, organism-based, Macaca mulatta; set-up: dose 15 mg/kg; conditions: in vivo
Rhesus monkey [8] = assay: AUC (0 to infinity) in Rhesus monkey at 15 mg/kg followed by 4 mg/kg in 12 hrs dosing interval by […] analysis; type: ADME, organism-based, Macaca mulatta, Plasma; set-up: dose 15 mg/kg, time infinity; conditions: in vivo
[9] = Tmax in common marmoset at 40 mg/kg, po BID measured on day 7 by […] analysis; type: ADME, organism-based, Callithrix jacchus; set-up: dose 40 mg/kg, route oral; conditions: in vivo; outline: as §1
Callithrix jacchus [10] = assay: AUC in common marmoset at 40 mg/kg, po BID measured on day 1 by […] analysis; type: ADME, organism-based, Plasma; set-up: dose 40 mg/kg, route oral; conditions: in vivo
Outline: (§2)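 Marmosets were dosed orally with 40 mg/kg levofloxacin twice daily in banana milkshake for 7 days. On day 1, group A (n=3) was bled predose and at 1, 4 and 8 h, and group B (n=3) at 0.5, 2, 6 and 12 h. Heparinised plasma was stored at −70°C and measured by LC-MS/MS-ESI (calibration 0.1–50 μg/ml). PK parameters were calculated.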

[11] = Cmax in Rhesus monkey at 15 mg/kg followed by 4 mg/kg in 12 hrs dosing interval by […] analysis; type: ADME, organism-based, Macaca mulatta; set-up: dose 15 mg/kg; conditions: in vivo
[12] = Half life in common marmoset at 40 mg/kg, po measured on day 1 by […] analysis; type: ADME, organism-based, Callithrix jacchus; set-up: dose 40 mg/kg, route oral; conditions: in vivo
Outline: (§3)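 Six marmosets (25–64 months, 310–560 g) received one oral 40 mg/kg levofloxacin dose in banana milkshake. Two groups of three were bled at 0.5, 2 and 6 h or at 1, 4 and 8 h. Lithium-heparin plasma was stored at −70°C and assayed by LC-MS/MS-ESI against a spiked-plasma calibration curve (0.1–50 μg/ml). PK parameters were derived from the pooled profile.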

[13] = Half life in human at 500 mg, po QD measured on day 10 by LS/MS/MS analysis; type: ADME, organism-based; conditions: in vivo
[14] = Cmax in common marmoset at 40 mg/kg, po BID measured on day 7 by […] analysis; type: ADME, organism-based, Callithrix jacchus; set-up: dose 40 mg/kg, route oral; conditions: in vivo; outline: as §1
[15] = Half life in Rhesus monkey at 15 mg/kg by LS/MS/MS analysis; type: ADME, organism-based, Macaca mulatta; set-up: dose 15 mg/kg; conditions: in vivo
[16] = Cmax in human at 500 mg, po by […] analysis; conditions: in vivo
[17] = Half life in common marmoset at 40 mg/kg, po BID measured on day 7 by […] analysis; type: ADME, organism-based, Callithrix jacchus; set-up: dose 40 mg/kg, route oral; conditions: in vivo; outline: as §1
[18] = Half life in human at 500 mg, po by LS/MS/MS analysis; type: ADME, organism-based; conditions: in vivo
[19] = Tmax in human at 500 mg, po QD measured on day 10 by […] analysis; type: ADME, organism-based; conditions: in vivo
Francisella tularensis = assay: Antimicrobial activity against Francisella tularensis SCHU S4 infected in common marmoset assessed as survival of marmoset at 16.5 mg/kg BID for 10 days measured on day 24; type: functional, organism-based; set-up: dose 16.5 mg/kg
[20] = Cmax in common marmoset at 40 mg/kg, po BID measured on day 1 by […] analysis; type: ADME, organism-based, Callithrix jacchus; set-up: dose 40 mg/kg, route oral; conditions: in vivo; outline: as §2
[21] = Tmax in Rhesus monkey at 15 mg/kg followed by 4 mg/kg in 12 hrs dosing interval by […] analysis; type: ADME, organism-based, Macaca mulatta; conditions: in vivo
[22] = Cmax in common marmoset at 40 mg/kg, po measured on day 1 by […] analysis; type: ADME, organism-based, Callithrix jacchus; set-up: dose 40 mg/kg, route oral; conditions: in vivo; outline: as §3
Callithrix jacchus [23] = assay: AUC in common marmoset at 40 mg/kg, po measured on day 1 by […] analysis; type: ADME, organism-based, Plasma; set-up: dose 40 mg/kg, route oral; conditions: in vivo; outline: as §3
Rhesus monkey [24] = assay: AUC (0 to infinity) in Rhesus monkey at 15 mg/kg by […] analysis; type: ADME, organism-based, Macaca mulatta, Plasma; set-up: time infinity, dose 15 mg/kg; conditions: in vivo
[25] = Half life in common marmoset at 40 mg/kg, po BID measured on day 1 by […] analysis; type: ADME, organism-based, Callithrix jacchus; set-up: dose 40 mg/kg, route oral; conditions: in vivo; outline: as §2
Homo sapiens [26] = assay: AUC (0 to infinity) in human at 500 mg, po by […] analysis; type: ADME, organism-based, Plasma; set-up: dose 500 mg, time infinity, route oral; conditions: in vivo

`C[C@H]1COc2c(N3CCN(C)CC3)c(F)cc3c(=O)c(C(=O)O)cn1c23.C[C@H]1COc2c(N3CCN(C)CC3)c(F)cc3c(=O)c(C(=O)O)cn1c23.O` [LEVOFLOXACIN] showed an AUC (Homo sapiens [1]) of 47500 ng·h/mL, an AUC (Callithrix jacchus [2]) of 81.4 µg/mL/h and a Cmax [3] of 5700 ng/mL. For the same compound, the half-life [4] was 3.4 h, the Tmax [5] was 1.5 h and the Tmax [6] was 1.5 h. The Cmax [7] was 5100 ng/mL, the AUC (Rhesus monkey [8]) was 33400 ng·h/mL and the Tmax [9] was 0.5 h. The AUC (Callithrix jacchus [10]) was 63.6 µg/mL/h, the Cmax [11] was 5300 ng/mL and the half-life [12] was 3.9 h. It also gave a half-life [13] of 7.6 h, a Cmax [14] of 20900 ng/mL and a half-life [15] of 2 h. The Cmax [16] was 8500 ng/mL, the half-life [17] was 2.3 h and the half-life [18] was 6.4 h. For the same compound, the Tmax [19] was 1.1 h, the Activity (Francisella tularensis) was “Active” and the Cmax [20] was 16500 ng/mL. For the same compound, the Tmax [21] was 2.2 h, the Cmax [22] was 18800 ng/mL and the AUC (Callithrix jacchus [23]) was 112.4 µg/mL/h. For the same compound, the AUC (Rhesus monkey [24]) was 21300 ng·h/mL, the half-life [25] was 2.4 h and the AUC (Homo sapiens [26]) was 56300 ng·h/mL.
